As a reminder, the IC50 is the concentration that gives 50% inhibition. Read a high IC50 as a need for much substance.

The structures appear in SMILES notation. Activity calls are given as the source filed them. No cut-off for these calls is given here.

Assay [1] has as its system HeLa. Put plainly: Induction of apoptosis in human HeLa cells assessed as nuclear fragmentation after 24 hrs by AO/EB staining-based fluorescent microscopic analysis. The assay is classed as functional, cell-based. A digest of the protocol:
(§1)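 HeLa monolayers were grown in 24-well plates and exposed for 24 h at 0, 5, 10, 20 and 40 µM. Cells were stained 10 min with AO/EB dye mix (100 µg/mL each) and washed with PBS. Morphology was then viewed by fluorescence microscopy: chromatin condensation, nuclear fragmentation, and membrane integrity.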

Assay [2] concerns HeLa. As to the kind of experiment: Induction of apoptosis in human HeLa cells assessed as chromatin condensation after 24 hrs by AO/EB staining-based fluorescent microscopic analysis. It is filed as functional, cell-based. A digest of the protocol:
as §1

The test system of the next assay is MCF7. As to the kind of experiment: Antiproliferative activity against human MCF7 cells after 44 hrs by MTT assay. The assay is classed as functional, cell-based. The note with it: for IC50: MCF7, 44 h. The method, boiled down: (§2)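 HeLa, A549, SGC-7901 and MCF-7 cells seeded at 5 × 10^4 per well in DMEM at 37 °C, 5% CO2, incubated overnight. Cells were then treated at […], with 0.5% DMSO as control. MTT added for 4 h at 37 °C, formazan dissolved in DMSO, absorbance read at 570 nm. Inhibition % = (1 − Atreatment/Acontrol) × 100. Triplicate wells, each experiment repeated at least three times.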
In general terms: Tetrazolium assays rely on reduction of a dye to a coloured formazan, in cell work by metabolically active cells.

A further assay has as its system SGC-7901. Put plainly: (§3) Antiproliferative activity against human SGC7901 cells after 44 hrs by MTT assay. It is filed as functional, cell-based. A digest of the protocol: as §2
A short description of assay [3]: as §3. The assay is classed as functional, cell-based. The following applies: SGC-7901, 44 h. The method, boiled down: as §2
The subject of assay [4] is HeLa. As to the kind of experiment: Antiproliferative activity against human HeLa cells after 44 hrs by MTT assay. It is filed as functional, cell-based. A digest of the protocol: as §2
The subject of another assay is A549. Put plainly: Antiproliferative activity against human A549 cells after 44 hrs by MTT assay. It is filed as functional, cell-based. The following applies: for IC50: A549, 44 h. The method, boiled down:
as §2

Assay [5] concerns HeLa. Put plainly: Induction of apoptosis in human HeLa cells assessed as late apoptotic cells at 10 uM after 24 hrs by annexin V-FITC/propidium iodide staining-based flow cytometric analysis (reference value: 0.36%). The assay is classed as functional. A digest of the protocol:
(§4)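 HeLa cells were seeded at 3 × 10^5 per well in DMEM at 37 °C, 5% CO2, and treated with 0, 10, 20 or 40 µM for 24 h. Cells were trypsinized, washed in cold PBS, resuspended in binding buffer, and stained with Annexin V-FITC plus PI for 20 min in the dark. Flow cytometry quadrants defined early (Annexin+/PI−) and late (Annexin+/PI+) apoptotic cells.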
In general terms: Flow cytometry measures light scatter and fluorescence of single cells or particles in a stream.

The species named for assay [6] is Homo sapiens. As to the kind of experiment: Stabilization of HTG21 G-quadruplex DNA at 2.5 to 15 uM by PCR-stop assay. A digest of the protocol:
(§5)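 PCR-stop on forward primer HTG21 or mutant HTG21mu with reverse primer RevHTG21, each primer 0.4 µM. Mixes contained 0.2 mM dNTP and 1.5 U Taq in 1× Thermopol buffer (20 mM Tris–HCl, 10 mM KCl, 10 mM (NH4)2SO4, 2 mM MgSO4, 0.1% Triton X-100, pH 8.8). Ligand was tested at 0–15 µM. Products were resolved by electrophoresis and imaged under UV.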

For assay [7], the system named is HeLa. Put plainly: Induction of apoptosis in human HeLa cells assessed as increase in apoptotic ratio after 24 hrs by annexin V-FITC/propidium iodide staining-based flow cytometric analysis. It is filed as functional, cell-based. The method, boiled down:
as §4

The species named for assay [8] is Homo sapiens. As to the kind of experiment: Binding affinity to HTG21 G-quadruplex DNA assessed as transition temperature using Na+ buffer at 1:1 compound to DNA ratio by CD spectrometric analysis (reference value: 55.1 degC). A digest of the protocol: (§6)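 CD melting of HTG21 at 5 µM with ligand at 5 µM (1:1). Buffer was Tris–HCl 10 mM, pH 7.4, containing KCl or NaCl. Signal was monitored at 295 nm and curves were normalized to obtain the melting temperature. HTG21 was pre-annealed at 95 °C for 5 min, cooled slowly, and held at 4 °C overnight.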

Assay [9] concerns HeLa. Put plainly: Induction of apoptosis in human HeLa cells assessed as early apoptotic cells at 20 uM after 24 hrs by annexin V-FITC/propidium iodide staining-based flow cytometric analysis (reference value: 0.11%). The assay is classed as functional. A digest of the protocol: as §4
The test system of assay [10] is HeLa. As to the kind of experiment: Induction of apoptosis in human HeLa cells assessed as early apoptotic cells at 10 uM after 24 hrs by annexin V-FITC/propidium iodide staining-based flow cytometric analysis (reference value: 0.11%). The assay is classed as functional. A digest of the protocol:
as §4

For assay [11], the system named is HeLa. As to the kind of experiment: Induction of apoptosis in human HeLa cells assessed as late apoptotic cells at 40 uM after 24 hrs by annexin V-FITC/propidium iodide staining-based flow cytometric analysis (reference value: 0.36%). The assay is classed as functional. The method, boiled down:
as §4

For assay [12], the system named is Calf thymus DNA. Put plainly: Binding affinity to calf thymus DNA assessed as hypochromicity by electronic absorption spectroscopic analysis. The note with it: Bos taurus. It is filed as nucleic-acid assay.
Assay [13] concerns Calf thymus DNA. Put plainly: Binding affinity to calf thymus DNA at 5 uM by fluorescence emission spectroscopic analysis. The assay is classed as nucleic-acid assay. The following applies: Bos taurus.
The test system of assay [14] is HeLa. As to the kind of experiment: Induction of apoptosis in human HeLa cells assessed as early apoptotic cells at 40 uM after 24 hrs by annexin V-FITC/propidium iodide staining-based flow cytometric analysis (reference value: 0.11%). It is filed as functional. A digest of the protocol:
as §4

Assay [15] is filed under the species Homo sapiens. Put plainly: Binding affinity to HTG21 G-quadruplex DNA assessed as transition temperature using K+ buffer at 1:1 compound to DNA ratio by CD spectrometric analysis (reference value: 64.6 degC). The method, boiled down: as §6
For assay [16], the species on record is Homo sapiens. Put plainly: Binding affinity to HTG21 G-quadruplex DNA assessed as hypochromicity by electronic absorption spectroscopic analysis. A digest of the protocol:
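Absorption titration with ligand fixed at […] and HTG21 added at […], in Tris–HCl 10 mM, pH 7.4, containing KCl or NaCl. HTG21 was annealed at 95 °C for 5 min, cooled slowly, and held at 4 °C overnight. Absorbance decrease was followed. Binding constant was taken from a plot of [DNA]/(εa−εf) versus [DNA].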

Assay [17] deals with HeLa. Put plainly: Induction of apoptosis in human HeLa cells assessed as late apoptotic cells at 20 uM after 24 hrs by annexin V-FITC/propidium iodide staining-based flow cytometric analysis (reference value: 0.36%). The assay is classed as functional. A digest of the protocol: as §4
The species named for assay [18] is Homo sapiens. Put plainly: Binding affinity to HT6 G-quadruplex DNA at 0.5 to 1 compound to DNA ratio by NMR spectroscopic analysis. The method, boiled down: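 1H NMR at 25 °C on d(TTAGGG) 0.2 mM in 90% H2O/10% D2O with 150 mM KCl and 25 mM potassium phosphate, pH 7.0. Compound/quadruplex ratios were 0, 0.5 and 1. Watergate water suppression was used, and imino proton signals were monitored. Oligonucleotide was HPLC-purified.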

Assay [19] is filed under the species Homo sapiens. As to the kind of experiment: Binding affinity to HTG21 G-quadruplex DNA at 5 uM by fluorescence emission spectroscopic analysis. A digest of the protocol: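 Fluorescence emission titration with ligand fixed at […] and annealed HTG21 varied up to […]. Buffer was Tris–HCl 10 mM, pH 7.4, containing KCl or NaCl. Quenching was plotted as F0/F versus [HTG21]/[compound] and fitted.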

The species entered for assay [20] is Homo sapiens. Put plainly: Stabilization of HTG21mu G-quadruplex DNA at 15 uM by PCR-stop assay. The method, boiled down:
as §5

As to `O=C(CN1CCOCC1)Nc1ccc2oc3ccc(NC(=O)CN4CCOCC4)cc3c(=O)c2c1`, the Activity entry with HeLa [1], with HeLa [2], in the assay on MCF7, in the assay on SGC-7901, with HeLa [4] and in the assay on A549 was “Dose-dependent effect” in each case. Besides, the IC50 with MCF7 was greater than 100 µM; in [3] it was 84.9 µM; in the assay with HeLa [4], greater than 100 µM; in the assay on A549, 80.5 µM.

On to `O=C(CN1CCCCC1)Nc1ccc2oc3ccc(NC(=O)CN4CCCCC4)cc3c(=O)c2c1`, for which the Activity entry with HeLa [1], in the assay on HeLa [2], with MCF7, with SGC-7901, with HeLa [4] and in the assay with A549 was “Dose-dependent effect” each time. The IC50 was 83.9 µM with MCF7, 86.7 µM in assay [3], greater than 100 µM with HeLa [4] and greater than 100 µM in the assay with A549.

As for `CCN(CC)CC(=O)Nc1ccc2oc3ccc(NC(=O)CN(CC)CC)cc3c(=O)c2c1`, the Activity entry with HeLa [1], in the assay on HeLa [2], in the assay on MCF7, in the assay on SGC-7901, with HeLa [4] and in the assay with A549 was “Dose-dependent effect” in each case. Moreover, the IC50 in the assay with MCF7 came out at 26.6 µM; in [3], 32.2 µM; in the assay with HeLa [4], 20.4 µM; in the assay with A549, 19.9 µM.

As for `CN(C)CC(=O)Nc1ccc2oc3ccc(NC(=O)CN(C)C)cc3c(=O)c2c1`, the Activity entry with HeLa [1] was “Dose-dependent effect”; with HeLa [5], 9.45%; with HeLa [2], “Dose-dependent effect”; in the assay on HeLa [7] it was “Dose-dependent effect”; in the assay with MCF7, “Dose-dependent effect”; with HeLa [9], 22.69%. Also, the Activity was 12.36% in the assay with HeLa [10]; “Dose-dependent effect” in the assay on SGC-7901; 60.78% in the assay on HeLa [11]; 32.07% in the assay on HeLa [14]; “Dose-dependent effect” in the assay with HeLa [4]; 18.24% in the assay on HeLa [17]. Moreover, the Activity entry with A549 was “Dose-dependent effect”. In addition, the outcome in the assay listed under Homo sapiens [6], in the assay filed under Homo sapiens [18] and in the assay filed under Homo sapiens [19] was Active. The figures for the T in the assay listed under Homo sapiens [8] and in the assay filed under Homo sapiens [15] were 60.8 °C and 70.3 °C, respectively. The IC50 turned out to be 23 µM in the assay on MCF7, 17.3 µM in assay [3], 13.2 µM with HeLa [4] and 18.7 µM in the assay on A549. Also, the Kb with Calf thymus DNA [12] stood at 0.46 ×10⁴ /M; in the assay listed under Homo sapiens [16], 2.89 ×10⁴ /M. Moreover, the result in the assay on Calf thymus DNA [13] and in the assay listed under Homo sapiens [20] was inactive.

For the compound `O=C(CN1CCCC1)Nc1ccc2oc3ccc(NC(=O)CN4CCCC4)cc3c(=O)c2c1`, the Activity entry with HeLa [1], in the assay on HeLa [2], in the assay with MCF7, with SGC-7901, in the assay on HeLa [4] and in the assay on A549 was “Dose-dependent effect” throughout. Moreover, the IC50 in the assay on MCF7 was determined as 34.9 µM; in assay [3], 35.9 µM; with HeLa [4], 48.2 µM; in the assay on A549, 21.5 µM.
